Measured values as given in PubChem BioAssay AID651572 (The Scripps Research Institute Molecular Screening Center, 2012).
Values joined by “and” are separate entries in the source; they are usually repeats but may differ in a detail not shown here. Identical values can stand only once. The whole screen tested about 360,000 compounds, of which about 950 (0.26%) were called active. The sample holds actives, similar compounds and a random draw of the others, so the mix is not that of the screen.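 How the source made its calls: active means inhibition above a per-plate limit, mean inhibition of low control wells plus 3 SD (cut at about 25% in these data); inactive means the rest.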 The source holds several records for some structures; these can differ, active in one and inactive in another.

These molecules were tested against ADP-ribosylation factor GTPase-activating protein 1 (Rattus norvegicus) (UniProt Q62848) (assay: inhibitors of rat ARFGAP1 GAP activity, primary screen, biochemical, fluorescence polarization, GDP tracer (AID 651572;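 further: 0% = DMSO wells with enzyme and 100% = wells lacking Arfgap1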)). Settings: Arfgap1-stimulated ARF1 GTP hydrolysis, GDP FP detection; at 16.5 µM; stronger effect = higher value.
Method in brief: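 system = rat Arfgap1 catalytic domain, aa 1-136 | technique = FP, GDP Alexa 633 tracer displaced from anti-GDP antibody, 620/688 nm | compound = one concentration, 16.5 µM, DMSO 1.26% | medium = HEPES-based buffer, pH 7.5 | timing = compound-enzyme preincubation 20 min, reaction 120 min, detection 60 min, 25 °C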

Sequence of ADP-ribosylation factor GTPase-activating protein 1 (Rattus norvegicus) (Q62848 1-136 limits assumed): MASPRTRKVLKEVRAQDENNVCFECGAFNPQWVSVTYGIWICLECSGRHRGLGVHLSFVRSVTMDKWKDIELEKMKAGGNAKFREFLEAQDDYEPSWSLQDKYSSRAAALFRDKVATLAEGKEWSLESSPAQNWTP

inhibition, inactive:
Cc1ccc(NC(=O)N2c3ccccc3SC2c2ccco2)c(C)c1 (centres undefined) -11.2%, COC(=O)c1cc2c(c3c4cc(F)ccc4n(S(=O)(=O)c4ccccc4)c13)C(=O)N(Cc1ccccc1OC)C2 -6.31%, Cc1[nH]nc2c1C(c1ccc(Br)cc1)NC2=O (centres undefined) 2.74%, COc1ccccc1C(=O)N1O[C@]23C=C[C@]14C[C@@H](O)CC[C@]4(C)C2CC[C@]1(C)[C@@H]([C@H](C)/C=C/[C@H](C)C(C)C)CC[C@H]13 (some centres undefined) -2.43%, COc1ccccc1CCn1cnc(-c2ccccc2)c1C(C)C 2.03%, O=C(NCc1ccccc1)[C@@H]1CCCN1C(=O)[C@H]1CCCN1C(=O)c1cccc(Cl)c1 9.96%, Cc1ccc2nc(SCC(=O)Nc3cccc4ccccc34)nc(=O)n2c1 8.63%, COC(=O)CCc1sc(Nc2ccc(Br)cc2)nc1-c1ccc(OC)cc1 7.69%, Cc1ccc(C)c(CN2CCC(CNC(=O)C3CCCN(c4ncnc5c4nc4n5CCCCC4)C3)CC2)c1 (centres undefined) 1.05%, COC(=O)N1Cc2ccnnc2CC1c1ccccc1Br (centres undefined) 0.38%, CC(C)c1ccc(/C=C/C(=O)NCCCN2CCOCC2)cc1 -5.51%, CCn1c(SCC(=O)N2CCCC2=O)nc2ccccc21 -1.54%, O=C(NCc1ccccc1)[C@@H]1CCCN1C(=O)[C@@H](NS(=O)(=O)c1ccc(F)cc1F)C1CCCCC1 2.51%, COc1cccc(CNc2ncc(-c3ccccc3)n2C)c1 -4.8%, CC(=O)C1=C(C)N(Cc2ccc(Cl)cc2)C(=S)NC1c1ccc(F)cc1 (centres undefined) -8.75%, Nc1ncnc2c1ncn2C1OC(CO)CC1O (centres undefined) 3.3%, C=CCN=C1NC(c2cccc(C(F)(F)F)c2)C(C(=O)OC)=C(C)N1C (centres undefined) -13.8%, O=S1(=O)c2c(cccc2N2CCCCC2)O[C@H](COCc2ccccc2)CN1C1CC1 0.4%, Cc1ccccc1C(=O)N[C@H](C(=O)N1CCC[C@H]1C(=O)NCc1ccccc1)C(C)C -4.95%, COC(=O)C1=C(C)N(Cc2ccc(F)cc2)C(=S)NC1c1cccc(Cl)c1 (centres undefined) 0.22%, Clc1cccc2c1C1CC2CCN1Cc1ccccc1 (centres undefined) 1.92%, COc1ccc(CNC(=O)C2CCN(C(=O)c3ccco3)CC2)cc1 9.83%, COCCNC(=S)N(C)[C@H]1C[C@H]2c3[nH]c4ccccc4c3CCN2C[C@H]1[C@H](C)O 8.23%, COc1ccc(N2CCN(C(c3cc4ccc(C)cc4[nH]c3=O)c3nnnn3C3CCCC3)CC2)cc1 (centres undefined) 7.55%, CC(C)CNc1cccc2c1S(=O)(=O)N[C@H](CC(C)C)CO2 2.08%, COc1ccc(CNC(=O)C2CCN(C(=O)c3ccccc3)CC2)cc1 -4.15%, Cc1ccc(N)cc1CN1CCN(c2ncc(Cc3ccccc3)cn2)CC1 -5.78%, COC(=O)CSc1ncnc2c1cnn2-c1ccc(C)cc1C 8%, CN1C(=O)C(Br)(Br)CC1c1cccnc1 (centres undefined) 15.5%, O=C(NCc1ccc(F)cc1)C1CCC(CNc2c(N3CCOCC3)c(=O)c2=O)CC1 (centres undefined) 2.8%, C=CCSc1nnc(N2C(=O)C(O)=C(C(=O)c3ccco3)C2c2ccc(F)cc2)s1 (centres undefined) -2.87%, Cc1ccc2nc(SCC(=O)N3CCN(c4ccccc4)CC3)nc(=O)n2c1 22.7%

inhibition, active:
CN(C)CCNC(=O)c1ccc(-c2cn3c(-c4ccc(Oc5ccccc5)cc4)cnc3cn2)cc1 40.4%, Cc1ccc2nc(N3C(=O)C(O)=C(C(=O)c4ccco4)C3c3cccc(O)c3)sc2c1 (centres undefined) 28.5%, Cc1ccc(-n2ncc3c2ncn2nc(-c4ccco4)nc32)c(C)c1 44.3%, COc1ccc(Cl)cc1NC(=O)Cn1nc(-c2ccc(C)cc2)n(C)c1=S 41.6%, CCN(CC)c1ccc(NC(=O)CN2CCN(c3ccccn3)CC2)cc1 45.5%, CCNS(=O)(=O)c1ccc(NC(=O)Nc2cccc(C(F)(F)F)c2)cc1 28.9%

inhibition, -2.58% (inactive) and 25.1% (active):
C#C[C@]1(O)CC[C@H]2[C@@H]3CCC4=CC(=O)CC[C@@H]4[C@H]3CC[C@@]21CC
